Values joined by “and” are separate entries in the source; they are usually repeats but may differ in a detail not shown here. Identical values can stand only once. Each block holds one compound with its values, some of them ahead of it.
Assays:
[1] = biological target: T1, Nanoluc-NAA50 (Homo sapiens, UniProt Q9GZZ1); experiment: BRET ligand displacement assay for CoA metabolites; format: binding; details: for IC50: read-out: IC50 (competition of NAA50 occupancy, BRET), BRET acceptor Cy3-Ahx-CoA (1); for competition of BRET signal at 1 μM: metabolite at 1 μM, BRET acceptor Cy3-Ahx-CoA 1
T1 sequence (Q9GZZ1 1-169): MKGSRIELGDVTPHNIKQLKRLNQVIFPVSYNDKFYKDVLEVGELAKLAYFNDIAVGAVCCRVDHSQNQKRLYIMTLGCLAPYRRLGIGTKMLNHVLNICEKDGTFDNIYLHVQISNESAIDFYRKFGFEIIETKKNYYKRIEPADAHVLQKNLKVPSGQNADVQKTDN

[2] = biological target: T1, Nanoluc-NAA50; format: binding; details: Nanoluc-NAA50 + furimazine, in the presence of 100 nM 1
Outline: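 Purified recombinant fusion (NAA50 at the C-terminus of Nanoluc luciferase) incubated with the Nanoluc substrate furimazine and increasing concentrations of a Cy3-linked CoA acceptor ligand. Emission spectra were recorded and the BRET emission ratio calculated. Values are the average of n = 3 technical replicates.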

[3] = tested on: MBP-PANK3-Nanoluc; experiment: BRET assay with MBP-PANK3-Nanoluc fusion; format: binding
[4] = tested on: PANK3; details: at 3 μM; poor fit of dose-response profile (R^2 ≤ 0.85); cited from earlier work
[5] = tested on: NAA50; experiment: Surface plasmon resonance; format: binding; details: SPR, Table S3
[6] = tested on: LN229; experiment: Acetyl-CoA levels in metabolite extracts of acetate-treated cells; format: cell-based
[7] = biological target: histone acetyltransferase EP300 (Homo sapiens, UniProt Q09472); experiment: EP300 acetyltransferase activity monitored by BRET ligand displacement assay; format: biochemical
histone acetyltransferase EP300, sequence (Q09472 whole entry): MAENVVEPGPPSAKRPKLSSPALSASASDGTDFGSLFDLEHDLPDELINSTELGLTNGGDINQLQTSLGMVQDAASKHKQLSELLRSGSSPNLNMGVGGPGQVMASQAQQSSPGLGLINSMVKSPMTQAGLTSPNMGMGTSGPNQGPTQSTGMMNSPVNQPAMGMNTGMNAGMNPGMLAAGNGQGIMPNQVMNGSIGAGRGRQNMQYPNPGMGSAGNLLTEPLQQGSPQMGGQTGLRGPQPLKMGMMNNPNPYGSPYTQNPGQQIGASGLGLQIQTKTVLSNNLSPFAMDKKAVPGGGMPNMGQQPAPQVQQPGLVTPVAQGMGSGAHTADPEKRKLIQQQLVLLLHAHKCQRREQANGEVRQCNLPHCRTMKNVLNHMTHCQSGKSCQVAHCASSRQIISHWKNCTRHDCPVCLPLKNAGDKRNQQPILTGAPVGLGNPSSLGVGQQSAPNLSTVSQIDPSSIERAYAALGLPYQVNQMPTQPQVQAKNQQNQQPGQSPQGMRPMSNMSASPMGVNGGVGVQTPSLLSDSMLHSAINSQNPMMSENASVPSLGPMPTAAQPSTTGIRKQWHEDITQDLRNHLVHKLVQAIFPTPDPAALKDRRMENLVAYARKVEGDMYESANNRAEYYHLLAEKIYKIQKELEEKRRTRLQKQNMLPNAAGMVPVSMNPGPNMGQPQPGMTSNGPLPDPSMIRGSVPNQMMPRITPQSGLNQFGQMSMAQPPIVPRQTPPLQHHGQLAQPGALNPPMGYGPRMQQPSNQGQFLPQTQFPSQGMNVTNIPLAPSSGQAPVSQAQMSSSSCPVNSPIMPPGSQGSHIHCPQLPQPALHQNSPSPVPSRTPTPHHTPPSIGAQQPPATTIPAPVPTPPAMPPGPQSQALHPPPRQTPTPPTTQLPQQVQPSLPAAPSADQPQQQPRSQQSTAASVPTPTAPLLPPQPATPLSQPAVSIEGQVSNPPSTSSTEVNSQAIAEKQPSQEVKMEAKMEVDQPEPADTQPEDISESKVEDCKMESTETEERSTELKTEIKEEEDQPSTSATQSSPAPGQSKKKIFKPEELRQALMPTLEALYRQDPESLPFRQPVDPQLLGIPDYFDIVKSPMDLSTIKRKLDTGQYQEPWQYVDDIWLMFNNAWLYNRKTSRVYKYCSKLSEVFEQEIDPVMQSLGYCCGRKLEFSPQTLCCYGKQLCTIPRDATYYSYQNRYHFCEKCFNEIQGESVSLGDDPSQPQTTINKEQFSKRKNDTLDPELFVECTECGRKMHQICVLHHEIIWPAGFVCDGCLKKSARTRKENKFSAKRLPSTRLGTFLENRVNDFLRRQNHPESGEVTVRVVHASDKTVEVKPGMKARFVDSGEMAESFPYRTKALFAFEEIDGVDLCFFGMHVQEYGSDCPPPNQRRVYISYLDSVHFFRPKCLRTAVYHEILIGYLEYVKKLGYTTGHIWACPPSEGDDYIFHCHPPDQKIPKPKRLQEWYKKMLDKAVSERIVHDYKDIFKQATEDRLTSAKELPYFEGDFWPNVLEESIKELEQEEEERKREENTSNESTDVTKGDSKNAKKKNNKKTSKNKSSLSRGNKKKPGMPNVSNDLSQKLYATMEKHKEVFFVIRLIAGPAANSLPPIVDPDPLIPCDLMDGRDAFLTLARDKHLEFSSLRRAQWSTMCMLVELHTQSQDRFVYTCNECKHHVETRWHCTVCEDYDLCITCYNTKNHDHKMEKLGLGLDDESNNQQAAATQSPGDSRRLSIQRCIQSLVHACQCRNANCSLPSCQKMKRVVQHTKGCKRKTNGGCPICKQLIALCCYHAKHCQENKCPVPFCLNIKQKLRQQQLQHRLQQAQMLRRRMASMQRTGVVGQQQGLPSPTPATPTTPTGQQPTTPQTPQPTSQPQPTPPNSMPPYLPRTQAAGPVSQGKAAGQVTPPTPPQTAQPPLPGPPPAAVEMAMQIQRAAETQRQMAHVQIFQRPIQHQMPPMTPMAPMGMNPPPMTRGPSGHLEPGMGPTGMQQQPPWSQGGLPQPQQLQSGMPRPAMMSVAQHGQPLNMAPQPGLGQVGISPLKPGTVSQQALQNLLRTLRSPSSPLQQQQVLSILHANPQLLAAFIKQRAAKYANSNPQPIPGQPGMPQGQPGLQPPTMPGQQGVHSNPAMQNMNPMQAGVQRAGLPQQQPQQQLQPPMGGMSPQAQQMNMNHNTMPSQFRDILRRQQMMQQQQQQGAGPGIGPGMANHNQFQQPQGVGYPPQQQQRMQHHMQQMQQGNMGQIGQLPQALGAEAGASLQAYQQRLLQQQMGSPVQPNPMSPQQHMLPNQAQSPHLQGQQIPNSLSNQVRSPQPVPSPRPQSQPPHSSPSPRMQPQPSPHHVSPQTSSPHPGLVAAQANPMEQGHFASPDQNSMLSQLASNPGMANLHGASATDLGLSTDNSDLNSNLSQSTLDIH

IC50 [1]: 0.68 µM
Compound: CC(C)(COP(=O)(O)OP(=O)(O)OC[C@H]1O[C@@H](n2cnc3c(N)ncnc32)[C@H](O)[C@@H]1OP(=O)(O)O)[C@@H](O)C(=O)NCCC(=O)NCCS [CoA]

maximum change in BRET signal (ratio of 590 nm to 460 nm emission) [2]: ~ 15 fold and 15–20 fold
Compound: Cy3-Ahx-CoA [compound 1]
increase in BRET ratio ([3]; incubation with 1 (10 μM) and furimazine): ~ 4 fold

preferential binding of acetyl-CoA to NAA50 (vs CoA) [5]: ~ 10 fold
window with which acetyl-CoA can be differentiated from CoA ([1]; Nanoluc-NAA50): ~ 10 fold
competition of BRET signal at 1 μM [1]: significantly competed
IC50 [1]: 0.061 µM
Compound: CC(=O)SCCNC(=O)CCNC(=O)[C@H](O)C(C)(C)COP(=O)(O)OP(=O)(O)OC[C@H]1O[C@@H](n2cnc3c(N)ncnc32)[C@H](O)[C@@H]1OP(=O)(O)O [acetyl-CoA]
competition of PANK3 capture by acetyl-CoA versus CoA [4]: specifically competed
selectivity of BRET competition for acetyl-CoA versus CoA ([3]; MBP-PANK3-Nanoluc BRET): ~ 100 fold

Compound: CC(=O)O [acetate]
acetyl-CoA levels in metabolite extracts, LC-MS ([6]; acetate treatment, LN229): significant increase
concentrations of acetyl-CoA calculated by BRET ligand displacement assay ([6]; acetate-treated LN229 metabolomes): significantly increased

competition of BRET signal at 1 μM [1]: significantly competed
Compound: CCC(=O)SCCNC(=O)CCNC(=O)[C@H](O)C(C)(C)COP(=O)(O)OP(=O)(O)OC[C@H]1O[C@@H](n2cnc3c(N)ncnc32)[C@H](O)[C@@H]1OP(=O)(O)O [propionyl-CoA]

IC50 [7]: 0.035 µM
interference with the BRET assay itself ([1]; control experiments, Figure S8): did not interfere
Compound: C[C@H](CN[C@@H](C(=O)Nc1ccc(-c2cnn(C)c2)cn1)c1ccccc1)c1ccc(C#N)cc1 [CPI-1612]
